The source of these data is ChEMBL document CHEMBL6121049, “Discovery of Orally Available Prodrugs of Itaconate and Derivatives” (J Med Chem, 2025).

Data set [1] in a line: Prodrug conversion in C57BL6 mouse skin assessed as itaconic acid Cmax at 100 mg/kg, po measured after 24 hrs by LC-MS/MS analysis. It counts as ADME, organism-based, Skin of body. As to conditions: in vivo. The procedure, abridged:
(§1)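 C57BL6 mice, 25–30 g, 8.5 weeks old, given 100 mg/kg (IA or 4-MI equivalent) orally in 10% DMSO/80% PEG/10% HBS, freshly prepared; killed at 0.25–24 h, n = 3 per time point; acidified plasma and stabilized skin homogenates, methanol precipitation with internal standards, LC-MS/MS (orbitrap); PK parameters as mean ± SEM.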

Data set [2] in a line: Metabolic stability in human skin homogenate assessed as compound remaining at 10 uM measured after 1 hrs by LC-MS analysis. As to conditions: tissue homogenate. It counts as ADME, tissue-based, Skin of body.
A short description of data set [3]: Chemical stability in pH 7.4 assessed as compound remaining at 10 uM measured after 1 hrs by LC-MS/MS analysis. It counts as physicochemical. The settings on record: buffer, pH 7.4, 1 h. A digest of the protocol:
(§2)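 Compounds incubated in buffers at pH 1.2, 4.5 or 7.4 at 37 °C for 1 h; prodrug disappearance followed by LC–MS/MS as % remaining.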

Data set [4] in a line: Prodrug conversion in C57BL6 mouse skin assessed as itaconic acid AUC (0 to t) at 100 mg/kg, po measured after 24 hrs by LC-MS/MS analysis. It counts as ADME, organism-based, Skin of body. The settings on record: in vivo.
Data set [5] in a line: Prodrug conversion in C57BL6 mouse skin assessed as itaconic acid half life at 100 mg/kg, po measured after 24 hrs by LC-MS/MS analysis. It counts as ADME, organism-based, Skin of body. As to conditions: in vivo. The procedure, abridged:
as §1

Data set [6] in a line: Prodrug conversion in C57BL6 mouse plasma assessed as itaconic acid AUC (0 to t) at 100 mg/kg, po measured after 24 hrs by LC-MS/MS analysis. It counts as ADME, organism-based. The settings on record: in vivo.
Data set [7] can be described thus: Prodrug conversion in C57BL6 mouse plasma assessed as itaconic acid Cmax at 100 mg/kg, po measured after 24 hrs by LC-MS/MS analysis. It is filed as ADME, organism-based. As to conditions: in vivo. A digest of the protocol: as §1
Data set [8] in a line: Metabolic stability in mouse plasma assessed as compound remaining at 10 uM measured after 1 hrs by LC-MS analysis. It is filed as ADME, cell-free. A digest of the protocol:
(§3)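 Prodrugs (10 μM) spiked into mouse or human plasma, shaken at 37 °C; samples at 0 and 60 min quenched in cold acetonitrile with losartan internal standard, centrifuged, diluted, run by LC-HRMS; % remaining from analyte/IS peak-area ratio.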

Data set [9] is described as follows: Cytotoxicity against NHEK cells assessed as cell viability at 100 uM measured after 8 hrs by CellTiter-Glo assay relative to control. It is filed as toxicity, cell-based. The settings on record: human. The procedure, abridged:
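Primary normal human epidermal keratinocytes, expanded and seeded, exposed to 1, 10, 30 or 100 μM for 8 h; viability by CellTiter-Glo luminescence as % viable.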

Data set [10] can be described thus: Metabolic stability in human plasma assessed as compound remaining at 10 uM measured after 1 hrs by LC-MS analysis. It is filed as ADME, cell-free. A digest of the protocol: as §3
The nature of data set [11]: Permeability of the compound at pH 7.4 incubated for 4 hrs by PAMPA-GIT assay. It counts as ADME. The settings on record: pH 7.4, 4 h. A digest of the protocol: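 PAMPA-GIT sandwich: acceptor filter coated with GIT-0 lipid; donor holds 10 μM compound in pH 7.4 buffer with 0.2% DMSO, acceptor pH 7.4 sink buffer; 4 h at room temperature; both compartments sampled by LC-MS/MS; effective permeability Pe calculated with membrane retention correction.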

Data set [12] in a line: Immunomodulatory activity in NHEK cells assessed as inhibition of IFN-gamma induced CXCL11 expression at 30 to 100 uM by TaqMan RTPCR analysis relative to control. It is filed as functional, Homo sapiens. As to conditions: dose 30-100 µM. The procedure, abridged:
(§4)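 Primary human keratinocytes seeded, held overnight at 37 °C, 5% CO2, then stimulated with Poly(I:C) 50 μg/mL plus IFNγ 5 ng/mL, with or without prodrug at 1, 10, 30 or 100 μM; gene induction measured at 8 h.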

Data set [13] can be described thus: Prodrug conversion in C57BL6 mouse plasma assessed as itaconic acid half life at 100 mg/kg, po measured after 24 hrs by LC-MS/MS analysis. It is filed as ADME, organism-based. As to conditions: in vivo. The procedure, abridged: as §1
The nature of data set [14]: Immunomodulatory activity in NHEK cells assessed as inhibition of IL-6 mRNA expression at 100 uM preincubated for 2 days and measured after 24 hrs by TaqMan RTPCR analysis. It counts as functional. As to conditions: Homo sapiens, 48 h, time 2 day.
Data set [15] can be described thus: Immunomodulatory activity in NHEK cells assessed as inhibition of Poly(I:C)/IFN-gamma induced IL-1 beta expression at >= 10 uM by TaqMan RTPCR analysis relative to control. It is filed as functional, Homo sapiens. Details: scale not given: the % may be the effect or the level left. The procedure, abridged: as §4
Data set [16] is described as follows: Metabolic stability in mouse skin homogenate assessed as compound remaining at 10 uM measured after 1 hrs by LC-MS analysis. It is filed as ADME, tissue-based, Skin of body. The settings on record: tissue homogenate.
A short description of data set [17]: Prodrug conversion in C57BL6 mouse skin assessed as itaconic acid Tmax at 100 mg/kg, po measured after 24 hrs by LC-MS/MS analysis. It counts as ADME, organism-based, Skin of body. As to conditions: in vivo. The procedure, abridged: as §1
Data set [18] in a line: Prodrug conversion in C57BL6 mouse plasma assessed as itaconic acid Tmax at 100 mg/kg, po measured after 24 hrs by LC-MS/MS analysis. It is filed as ADME, organism-based. As to conditions: in vivo. A digest of the protocol:
as §1

The nature of data set [19]: Chemical stability in pH 1.2 assessed as compound remaining at 10 uM measured after 1 hrs by LC-MS/MS analysis. It counts as physicochemical. The settings on record: buffer, pH 1.2, 1 h. The procedure, abridged:
as §2

Data set [20] can be described thus: Toxicity in C57BL6 mouse assessed as hematological changes at 30 to 100 mg/kg, ip measured after 7 days. It counts as organism-based. As to conditions: in vivo, 168 h, dose 30-100 mg/kg, time 7 day.
A short description of data set [21]: Prodrug conversion in C57BL6 mouse plasma assessed as 4-methyl itaconate Tmax at 100 mg/kg, po measured after 24 hrs by LC-MS/MS analysis. It is filed as ADME, organism-based. As to conditions: in vivo. A digest of the protocol:
as §1

Data set [22] in a line: Prodrug conversion in C57BL6 mouse plasma assessed as 4-methyl itaconic AUC (0 to t) at 100 mg/kg, po measured after 24 hrs by LC-MS/MS analysis. The settings on record: in vivo. It is filed as ADME, organism-based.
Data set [23] is described as follows: Prodrug conversion in C57BL6 mouse skin assessed as 4-methyl itaconic half life at 100 mg/kg, po measured after 24 hrs by LC-MS/MS analysis. It is filed as ADME, organism-based, Skin of body. As to conditions: in vivo. A digest of the protocol:
as §1

A short description of data set [24]: Prodrug conversion in C57BL6 mouse plasma assessed as 4-methyl itaconate Cmax at 100 mg/kg, po measured after 24 hrs by LC-MS/MS analysis. It counts as ADME, organism-based. As to conditions: in vivo. The procedure, abridged: as §1
Data set [25] is described as follows: Prodrug conversion in C57BL6 mouse skin assessed as 4-methyl itaconic AUC (0 to t) at 100 mg/kg, po measured after 24 hrs by LC-MS/MS analysis. It counts as ADME, organism-based, Skin of body. As to conditions: in vivo.
Data set [26] can be described thus: Prodrug conversion in C57BL6 mouse skin assessed as 4-methyl itaconate Cmax at 100 mg/kg, po measured after 24 hrs by LC-MS/MS analysis. It counts as ADME, organism-based, Skin of body. The settings on record: in vivo. The procedure, abridged: as §1
Data set [27] can be described thus: Prodrug conversion in C57BL6 mouse skin assessed as 4-methyl itaconate Tmax at 100 mg/kg, po measured after 24 hrs by LC-MS/MS analysis. It counts as ADME, organism-based, Skin of body. The settings on record: in vivo. A digest of the protocol:
as §1

Data set [28] in a line: Prodrug conversion in po dosed C57BL6 mouse skin assessed as 4-methyl itaconic concentration measured after 24 hrs. It is filed as ADME, organism-based, Skin of body. The settings on record: in vivo.
Data set [29] in a line: Prodrug conversion in C57BL6 mouse plasma assessed as 4-methyl itaconic half life at 100 mg/kg, po measured after 24 hrs by LC-MS/MS analysis. It is filed as ADME, organism-based. As to conditions: in vivo. The procedure, abridged:
as §1

Data set [30] can be described thus: Chemical stability in pH 4.5 assessed as compound remaining at 10 uM measured after 1 hrs by LC-MS/MS analysis. It is filed as physicochemical. As to conditions: buffer, pH 4.5, 1 h. The procedure, abridged: as §2
Data set [31] can be described thus: Toxicity in C57BL6 mouse assessed as body weight loss at 30 to 100 mg/kg, ip administrated daily and measured after 7 days. It counts as organism-based. The settings on record: in vivo, 168 h, dose 30-100 mg/kg, time 7 day.

The structures appear in SMILES notation.

For `C=C(CC(=O)OCOC(=O)OC(C)C)C(=O)OCOC(=O)OC(C)C`, the Cmax came out at 65.9 nmol/g in [1] and 83.8 µM in [7]. The Stability in data set [2] worked out at 1.1%; in data set [3], 47%; in data set [8], 0%; in [10] it was 0%; in data set [16] it was 2.5%; in [19] it was 104%. Further, the AUCt in data set [4] was 173 nmol·h/g; in data set [6], 108 µM·h. Also, the t1/2 in data set [5] came to 3.32 h; in data set [13], 1.42 h. In addition, the values for the Activity in data set [9] and in data set [15] were more than 80% and more than 50%, respectively. The permeability in [11] is reported as 35.9 10^-6 cm/s. Also, the “inhibition (INH)” value in data set [12] was more than 50%. Moreover, the inhibition at 100 µM in [14] is more than 90%. Besides, the results for the Tmax in [17] and in data set [18] were 1 h and 15 min, respectively.
Regarding `C=C(CC(=O)OC)C(=O)OCOC(=O)OC(C)C`, the Stability in data set [2] worked out at 1.6%; in data set [3], 102%; in data set [8], 0%; in data set [10], 0%; in data set [16], 0%; in data set [30], 103%. Besides, the Stability in data set [19] was determined as 108%. Further, the Activity entry in [20] is recorded as “Non-toxic”; in data set [9] it was more than 80%; in [15] it was more than 50%; in data set [31], “Non-toxic”. The values for the Tmax in [21] and in [27] were 30 min and 1 h, respectively. Moreover, the AUCt in data set [22] is 415 µM·h; in data set [25], 234 nmol·h/g. Moreover, the t1/2 in data set [23] turned out to be 58.2 min; in [29] it was 52.2 min. Also, in data set [11], the permeability was 35.3 10^-6 cm/s. Besides, the “inhibition (INH)” value in data set [12] is on record as more than 50%. Also, the Cmax in data set [24] stood at 349 µM; in data set [26], 192 nmol/g. In addition, the inhibition at 100 µM in data set [14] was more than 90%. Moreover, the Drug metabolism in [28] was more than 100 µM.
